The source made the active and inactive calls. The calls are words filed in the database; no cut-off is given here.
Assays:
Saccharomyces cerevisiae = assay: Inhibition of Saccharomyces cerevisiae alpha-D-glucosidase at 1 mg/ml after 10 to 20 mins
Method in brief: (§1)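 Enzyme was pre-incubated with test solution at 1 mg/ml, or dH2O for controls, for 10–20 min at 27 °C. Substrate was added and incubation continued for the same time at 27 °C. The reaction was stopped with glycine solution and read at 405 nm. Each sample and control ran in three wells at the enzyme's optimal pH. Values are % inhibition.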

[1] = test system: Geobacillus stearothermophilus; assay: Inhibition of Bacillus stearothermophilus alpha-D-glucosidase at 1 mg/ml after 10 to 20 mins; method in brief: as §1
Oryza sativa = assay: Inhibition of rice alpha-D-glucosidase at 1 mg/ml after 10 to 20 mins; method in brief: as §1
Prunus = assay: Inhibition of almond beta-D-glucosidase at 1 mg/ml after 10 to 20 mins; method in brief: as §1
Canavalia ensiformis = assay: Inhibition of jack bean alpha-D-mannosidase at 1 mg/ml after 10 to 20 mins; method in brief: as §1
Cellulomonas fimi = assay: Inhibition of Cellulomonas fimi beta-D-mannosidase at 1 mg/ml after 10 to 20 mins; method in brief: as §1
Bos taurus = organism: Bos taurus; assay: Inhibition of bovine kidney N-acetyl-beta-D-glucosaminidase at 1 mg/ml after 10 to 20 mins; method in brief: as §1
[2] = biological target: Alpha-galactosidase (Coffea arabica) (UniProt Q42656); assay: Inhibition of green coffee beans alpha-D-galactosidase at 1 mg/ml after 10 to 20 mins; method in brief: as §1
[3] = biological target: T1, Beta-galactosidase (Bos taurus) (UniProt Q58D55); assay: Inhibition of bovine kidney beta-D-galactosidase at 1 mg/ml after 10 to 20 mins; method in brief: as §1
T1 sequence (whole entry): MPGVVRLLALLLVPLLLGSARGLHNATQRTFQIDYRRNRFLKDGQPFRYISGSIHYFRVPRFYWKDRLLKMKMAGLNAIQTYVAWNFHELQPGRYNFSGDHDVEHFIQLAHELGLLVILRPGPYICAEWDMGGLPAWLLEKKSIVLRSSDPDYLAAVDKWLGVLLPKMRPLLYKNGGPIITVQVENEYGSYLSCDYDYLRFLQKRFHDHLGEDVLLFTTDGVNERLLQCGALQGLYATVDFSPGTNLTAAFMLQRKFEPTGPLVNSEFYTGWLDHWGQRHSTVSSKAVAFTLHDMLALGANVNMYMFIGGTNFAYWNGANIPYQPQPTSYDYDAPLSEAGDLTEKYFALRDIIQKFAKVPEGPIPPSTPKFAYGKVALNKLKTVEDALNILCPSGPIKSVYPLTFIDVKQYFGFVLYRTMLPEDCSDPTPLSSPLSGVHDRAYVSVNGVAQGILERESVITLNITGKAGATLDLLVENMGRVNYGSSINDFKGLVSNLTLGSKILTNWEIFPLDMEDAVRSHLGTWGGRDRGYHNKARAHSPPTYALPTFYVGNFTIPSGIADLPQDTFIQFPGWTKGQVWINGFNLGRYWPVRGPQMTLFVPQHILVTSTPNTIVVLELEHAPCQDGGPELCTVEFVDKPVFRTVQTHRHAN

Penicillium decumbens = assay: Inhibition of Penicillium decumbens naringinase at 1 mg/ml after 10 to 20 mins; method in brief: as §1

Alpha-galactosidase (Coffea arabica), sequence (Q42656 16-378 limits assumed): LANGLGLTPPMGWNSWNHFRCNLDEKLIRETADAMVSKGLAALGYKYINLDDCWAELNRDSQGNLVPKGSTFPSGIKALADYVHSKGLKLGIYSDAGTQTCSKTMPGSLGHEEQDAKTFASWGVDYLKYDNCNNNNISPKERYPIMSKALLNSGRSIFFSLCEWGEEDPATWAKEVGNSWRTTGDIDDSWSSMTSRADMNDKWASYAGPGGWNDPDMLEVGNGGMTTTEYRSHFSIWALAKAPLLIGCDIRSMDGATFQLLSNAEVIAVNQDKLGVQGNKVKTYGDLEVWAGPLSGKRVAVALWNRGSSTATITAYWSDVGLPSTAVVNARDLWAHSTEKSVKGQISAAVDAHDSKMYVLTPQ

Row | SMILES | inhibition (Saccharomyces cerevisiae) | inhibition [1] | inhibition (Oryza sativa) | inhibition (Prunus) | inhibition (Canavalia ensiformis) | inhibition (Cellulomonas fimi) | inhibition (Bos taurus) | inhibition [2] | inhibition [3] | inhibition (Penicillium decumbens)
1 | COC(=O)C(C)N1C[C@@H](CO)O[C@H](OC)C1 (stereo partly drawn) | inactive | inactive | inactive | inactive |  | inactive | inactive | inactive | 14% | inactive
2 | CO[C@@H]1CNC[C@@H](CO)O1 | inactive | inactive | inactive | 4% | inactive | 5% | 10% | inactive | 27% | 9%
3 | COC(=O)C(Cc1ccccc1)N1C[C@@H](CO)O[C@H](OC)[C@H](O)C1 (stereo partly drawn) | inactive | inactive | inactive | inactive | inactive | inactive | inactive | inactive | inactive | inactive
4 | COC(=O)C(Cc1ccc(O)cc1)N1C[C@@H](CO)O[C@H](OC)C1 (stereo partly drawn) | inactive | inactive | inactive | inactive |  | inactive | inactive | inactive | 12% | inactive
5 | CO[C@H]1O[C@H](CO)CN(Cc2ccccc2)C[C@H]1O | inactive | inactive | inactive | inactive | inactive | inactive |  | inactive | inactive | inactive
6 | COC(=O)C(Cc1ccccc1)N1C[C@@H](CO)O[C@H](OC)C1 (stereo partly drawn) | inactive | inactive | inactive | inactive |  | inactive | inactive | inactive | 5% | inactive

Next, values leading:

Row | inhibition (Saccharomyces cerevisiae) | inhibition [1] | inhibition (Oryza sativa) | inhibition (Prunus) | inhibition (Canavalia ensiformis) | inhibition (Cellulomonas fimi) | inhibition (Bos taurus) | inhibition [2] | inhibition [3] | inhibition (Penicillium decumbens) | SMILES
7 | 8% | inactive | inactive | inactive | inactive | inactive | 32% | inactive | 23% | inactive | CCCCN1C[C@@H](CO)O[C@H](OC)[C@H](O)C1
8 | inactive | inactive | inactive | inactive | inactive | inactive |  | inactive | inactive | inactive | CO[C@H]1O[C@H](CO)CN(O)C[C@H]1O
9 | inactive | inactive | inactive | inactive | inactive | inactive | inactive | inactive | inactive | inactive | COC(=O)C(C)N1C[C@@H](CO)O[C@H](OC)[C@H](O)C1 (stereo partly drawn)
10 | inactive | inactive | inactive | inactive | inactive | inactive |  | inactive | inactive | inactive | COC(=O)CN1C[C@@H](CO)O[C@H](OC)[C@H](O)C1
11 | inactive | inactive | inactive | inactive | inactive | inactive |  | inactive | inactive | inactive | CCCCCCCCN1C[C@@H](CO)O[C@H](OC)[C@H](O)C1
